Measurements taken from ChEMBL document CHEMBL2040740, “Synthesis and antitumor activity of formononetin nitrogen mustard derivatives” (Eur J Med Chem, 2012).
Activity calls are given as the source filed them. No cut-off for these calls is given here.

Key:
HeLa [1] = assay: Cytotoxicity against human HeLa cells after 72 hrs by MTT assay; format: functional, cell-based
How it was run: (§1)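 Cells grown at 37 °C in 5% CO₂/95% air, in RPMI-1640 or DMEM with 10% neonatal bovine serum or 10% FBS. Exposed to a concentration series for 72 h, then MTT added for a further 4 h at 37 °C. Formazan dissolved in DMSO and absorbance read at 570 and 630 nm. Triplicate wells in three independent experiments; IC50 calculated by dose-effect analysis.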

SH-SY5Y = assay: Cytotoxicity against human SH-SY5Y cells after 72 hrs by MTT assay; format: functional, cell-based; how it was run: as §1
SGC-7901 = assay: Cytotoxicity against human SGC7901 cells after 72 hrs by MTT assay; format: functional, cell-based; details: SGC-7901, 72 h; how it was run: as §1
DU-145 = assay: Cytotoxicity against human DU145 cells after 72 hrs by MTT assay; format: functional, cell-based; details: DU-145, 72 h; how it was run: as §1
HCT-116 [2] = assay: Cytotoxicity against human HCT116 cells after 72 hrs by MTT assay; format: functional, cell-based; details: HCT-116, 72 h; how it was run: as §1
HCT-116 [3] = assay: Induction of apoptosis in human HCT116 cells assessed as late apoptotic to necrotic cells at 2 uM after 48 hrs by annexinV-FITC/PI staining-based flow cytometry (reference value: 0.43%); format: functional
How it was run: (§2)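 After 48 h treatment, cells washed twice in cold PBS and resuspended in binding buffer at 1 × 10⁵ cells/mL. Stained with Annexin V-FITC and propidium iodide in the dark for 15 min at room temperature, then analysed by flow cytometry. Lower-right quadrant scored as early-mid apoptotic, upper-right as late apoptotic/necrotic. Experiments performed three times.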

HCT-116 [4] = assay: Cell cycle arrest in human HCT116 cells assessed as accumulation in G2/M phase after 48 hrs by flow cytometry; format: functional, cell-based
How it was run: (§3)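 Cells exposed to test agent for 48 h, then harvested, washed twice in PBS and fixed in 75% ice-cold ethanol at least overnight. DNA content of 10,000 events analysed by flow cytometry, giving percentage of cells in each cycle phase versus vehicle control.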

HCT-116 [5] = assay: Induction of apoptosis in human HCT116 cells assessed as early to mid apoptotic cells at 8 uM after 48 hrs by annexinV-FITC/PI staining-based flow cytometry (reference value: 1.62%); format: functional; how it was run: as §2
HCT-116 [6] = assay: Induction of apoptosis in human HCT116 cells assessed as late apoptotic to necrotic cells at 8 uM after 48 hrs by annexinV-FITC/PI staining-based flow cytometry (reference value: 0.43%); format: functional; how it was run: as §2
HCT-116 [7] = assay: Induction of apoptosis in human HCT116 cells assessed as early to mid apoptotic cells at 2 uM after 48 hrs by annexinV-FITC/PI staining-based flow cytometry (reference value: 1.62%); format: functional; how it was run: as §2
HCT-116 [8] = assay: Cell cycle arrest in human HCT116 cells assessed as decrease in S phase cells at 2 to 8 uM after 48 hrs by flow cytometry; format: functional, cell-based; how it was run: as §3
HCT-116 [9] = assay: Cell cycle arrest in human HCT116 cells assessed as accumulation in G2/M phase at 8 uM after 48 hrs by flow cytometry relative to control; format: functional; how it was run: as §3
HeLa [10] = assay: Induction of apoptosis in human HeLa cells assessed as early to mid apoptotic cells at 5 uM after 48 hrs by annexinV-FITC/PI staining-based flow cytometry (reference value: 2.93%); format: functional; how it was run: as §2
HeLa [11] = assay: Induction of apoptosis in human HeLa cells assessed as early to mid apoptotic cells at 10 uM after 48 hrs by annexinV-FITC/PI staining-based flow cytometry (reference value: 2.93%); format: functional; how it was run: as §2
HeLa [12] = assay: Cell cycle arrest in human HeLa cells assessed as decrease in S phase cells at 3.75 to 15 uM after 48 hrs by flow cytometry; format: functional, cell-based; how it was run: as §3
HeLa [13] = assay: Cell cycle arrest in human HeLa cells assessed as accumulation in G2/M phase at 15 uM after 48 hrs by flow cytometry relative to control; format: functional; how it was run: as §3
HeLa [14] = assay: Cell cycle arrest in human HeLa cells assessed as accumulation in G2/M phase after 48 hrs by flow cytometry; format: functional, cell-based; how it was run: as §3
HeLa [15] = assay: Induction of apoptosis in human HeLa cells assessed as late apoptotic to necrotic at 5 uM after 48 hrs by annexinV-FITC/PI staining-based flow cytometry (reference value: 1.98%); format: functional; how it was run: as §2

| Structure (SMILES) | IC50 (HeLa [1]) [µM] | IC50 (SH-SY5Y) [µM] | IC50 (SGC-7901) [µM] | IC50 (DU-145) [µM] | IC50 (HCT-116 [2]) [µM] | other results |
| --- | --- | --- | --- | --- | --- | --- |
| COc1ccc(-c2coc3cc(OCCC(C)C)ccc3c2=O)cc1N(CCCl)CCCl | 9.81 | 10.4 | 9.47 | 6.6 | 7.67 |  |
| COc1ccc(-c2coc3cc(O)ccc3c2=O)cc1 [FORMONONETIN] | 8.51 | > 100 | 2.17 | > 100 | 61 |  |
| N[C@@H](Cc1ccc(N(CCCl)CCCl)cc1)C(=O)O [MELPHALAN] | 24 | 5.5 | 51 | 96.3 | 20.9 |  |
| COc1ccc(-c2coc3cc(OC4CCCC4)ccc3c2=O)cc1N(CCCl)CCCl | 19.3 | 5.13 | 15.2 | 11.1 | 8.75 |  |
| CCCOc1ccc2c(=O)c(-c3ccc(OC)c(N(CCCl)CCCl)c3)coc2c1 | 12.8 | 7.89 | > 100 | 28.8 | 15.2 |  |
| C=C(C)COc1ccc2c(=O)c(-c3ccc(OC)c(N(CCCl)CCCl)c3)coc2c1 | 18.3 | 10.8 | 15.4 | 15.6 | 14.6 |  |
| CCCCOc1ccc2c(=O)c(-c3ccc(OC)c(N(CCCl)CCCl)c3)coc2c1 | 11.8 | 16.3 | 11.8 | 8.28 | 17.1 |  |
| COc1ccc(-c2coc3cc(OCCc4ccccc4)ccc3c2=O)cc1N(CCCl)CCCl | 17.8 | 3.84 | 11 | 7.57 | 8.05 |  |
| CCOc1ccc2c(=O)c(-c3ccc(OC)c(N(CCCl)CCCl)c3)coc2c1 | 10.7 | 11.9 | 13 | 23.9 | 8.47 |  |
| COc1ccc(-c2coc3cc(OCc4ccc(C)cc4)ccc3c2=O)cc1N(CCCl)CCCl | 12.6 | 49.9 | 7.73 | 18.8 | 9.41 |  |
| COc1ccc(-c2coc3cc(OC(C)C)ccc3c2=O)cc1N(CCCl)CCCl | 12.5 | 2.17 | 9.21 | 19.5 | 3.8 | Activity (HCT-116 [3]): 0.38%; Activity (HCT-116 [4]): Dose-dependent effect; Activity (HCT-116 [5]): 38.1%; Activity (HCT-116 [6]): 43.72%; Activity (HCT-116 [7]): 9.95%; Activity (HCT-116 [8]): Active; Activity (HCT-116 [9]): 24.84% |
| COc1ccc(-c2coc3cc(OC4CCCCCC4)ccc3c2=O)cc1N(CCCl)CCCl | 8.85 | 2.08 | 14.3 | 10.1 | 5.72 |  |
| COc1ccc(-c2coc3cc(OCc4ccccc4)ccc3c2=O)cc1N(CCCl)CCCl | 16.4 | 11.4 | 18.8 | 26.5 | 4.97 |  |
| COc1ccc(-c2coc3cc(O)ccc3c2=O)cc1N(CCCl)CCCl | 56.3 | 2.7 | 8.2 | 22.6 | 4.1 |  |
| COc1ccc(-c2coc3cc(OC4CCCCC4)ccc3c2=O)cc1N(CCCl)CCCl | 8.29 | 4.44 | 15.8 | 11.2 | 6.54 | Activity (HeLa [10]): 3.06%; Activity (HeLa [11]): 8.83%; Activity (HeLa [12]): Active; Activity (HeLa [13]): 21.33%; Activity (HeLa [14]): Dose-dependent effect; Activity (HeLa [15]): 3.27% |
| CCC(C)Oc1ccc2c(=O)c(-c3ccc(OC)c(N(CCCl)CCCl)c3)coc2c1 (stereo not drawn) | 18.9 | 3.58 | 47.5 | 28.8 | 20.2 |  |
| C=CCOc1ccc2c(=O)c(-c3ccc(OC)c(N(CCCl)CCCl)c3)coc2c1 | 9.22 | 4.51 | 10.2 | 15.4 | 7.54 |  |
| COc1ccc(-c2coc3cc(OCC=C(C)C)ccc3c2=O)cc1N(CCCl)CCCl | 18 | 5.25 | 19.8 | 12.2 | 13.8 |  |
